Reference: ChEMBL document CHEMBL1177893, “Evaluation of labdane derivatives as potential anti-inflammatory agents” (Eur J Med Chem, 2010)
The source made the active and inactive calls. No cut-off for these calls is given here.

What was measured:
RAW264.7 [1] = assay: Antiinflammatory activity in mouse RAW264.7 cells assessed as inhibition of LPS-induced nitrite production treated 30 mins before LPS challenge measured after 24 hrs by Griess method; assay type: functional, cell-based
Procedure, shortened: (§1)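 RAW 264.7 cells pre-incubated 30 min with compound (1, 2, 5, 10, 25 µM; range tested up to 50 µM), then LPS 250 ng/ml for 24 h. Medium nitrite measured by Griess reaction (sulfanilamide/naphthylethylenediamine in phosphoric acid, 10 min room temperature), read spectrophotometrically. IC50 is the concentration giving 50% inhibition of NO release. Three independent experiments in triplicate.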

[2] = Cytotoxicity against LPS-stimulated mouse RAW264.7 cells assessed as cell viability at 1 uM after 24 hrs by MTT assay; assay type: cell-based; conditions: LPS-stimulated RAW264.7 cells, read-out: Activity
Procedure, shortened: (§2)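 RAW 264.7 cells plated at 10⁵ cells/well, pre-incubated 30 min with compound (1-25 µM), then LPS 250 ng/ml for 24 h. MTT added for 4 h at 37 °C; formazan dissolved in DMSO, absorbance read at 540 nm. Viability expressed relative to untreated controls. Triplicate wells, at least three independent experiments.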

RAW264.7 [3] = assay: Antiinflammatory activity in mouse RAW264.7 cells assessed as inhibition of LPS-induced PGE2 production treated 30 mins before LPS challenge measured after 24 hrs by ELISA; assay type: functional, cell-based
Procedure, shortened: (§3)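 RAW 264.7 macrophages pretreated 30 min with compound, then stimulated with LPS 250 ng/ml for 24 h. PGE2 in culture medium quantified in duplicate by EIA kit. IC50 is the concentration giving 50% inhibition of PGE2 release. Three independent experiments in triplicate.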

RAW264.7 [4] = assay: Cytotoxicity against LPS-stimulated mouse RAW264.7 cells assessed as cell viability at 25 uM after 24 hrs by MTT assay; assay type: cell-based; conditions: raw264.7, 24 h; procedure, shortened: as §2
RAW264.7 [5] = assay: Cytotoxicity against LPS-stimulated mouse RAW264.7 cells assessed as cell viability at 10 uM after 24 hrs by MTT assay; assay type: cell-based; conditions: raw264.7, 24 h; procedure, shortened: as §2
RAW264.7 [6] = assay: Antiinflammatory activity in mouse RAW264.7 cells assessed as inhibition of LPS-induced nitrite production at 25 uM treated 30 mins before LPS challenge measured after 24 hrs by Griess method; assay type: functional, cell-based; procedure, shortened: as §1
RAW264.7 [7] = assay: Antiinflammatory activity in mouse RAW264.7 cells assessed as inhibition of LPS-induced PGE2 production at 25 uM treated 30 mins before LPS challenge measured after 24 hrs by ELISA; assay type: functional, cell-based; procedure, shortened: as §3
Mus musculus [8] = assay: Antiinflammatory activity in Swiss mouse assessed as reduction of 12-O-tetradecanoylphorbol acetate-induced ear swelling at 0.25 to 1 mg/ear administered topically measured after 4 hrs; assay type: functional, organism-based
Procedure, shortened: (§4)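 TPA ([…]) applied to inner and outer surfaces of right ear of Swiss mice (20-25 g); test agent applied topically in acetone 30 min before TPA. Mice killed after 4 h; equal ear punches weighed, edema as right-over-left weight increase. MPO measured in saline homogenate supernatants (10,000g, 15 min, 4 °C) with tetramethylbenzidine substrate, pH 5.4 phosphate. Three independent experiments in triplicate.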

Mus musculus [9] = assay: Antiinflammatory activity in Swiss mouse ear homogenates assessed as reduction of 12-O-tetradecanoylphorbol acetate-induced myeloperoxidase activity at 0.25 to 1 mg/ear administered topically measured after 4 hrs; assay type: functional, organism-based; procedure, shortened: as §4
RAW264.7 [10] = assay: Antiinflammatory activity in mouse RAW264.7 cells assessed as inhibition of LPS-induced nitrite production at 50 uM treated 30 mins before LPS challenge measured after 24 hrs by Griess method; assay type: functional, cell-based; procedure, shortened: as §1

IC50 (RAW264.7 [1]) | IC50 (RAW264.7 [3]) | Activity (Mus musculus [9]) | SMILES | viability at 24 h, 1 µM [2] | inhibition (RAW264.7 [1]) | Activity (RAW264.7 [4]) | inhibition (RAW264.7 [3]) | Activity (RAW264.7 [5]) | inhibition (RAW264.7 [6]) | inhibition (RAW264.7 [7]) | Activity (Mus musculus [8]) | inhibition (RAW264.7 [10])
> 50 µM | > 50 µM |  | C[C@@H](CC[C@@H]1[C@@]2(C)CCCC(C)(C)[C@@H]2CC[C@@]1(C)O)CC(=O)O [LABDANIC ACID] | 80% |  |  |  |  |  |  |  | 
> 50 µM | > 50 µM |  | C[C@H](CC=O)CC[C@@H]1[C@@]2(C)CCCC(C)(C)[C@@H]2CC[C@@]1(C)O | 80% |  |  |  |  |  |  |  | 
15 µM | 20 µM |  | CC1=C(CC[C@H](C)CCO)[C@@]2(C)CCCC(C)(C)[C@@H]2CC1 | 75% | Dose-dependent effect | Toxic | Dose-dependent effect |  |  |  |  | 
5 µM | 10 µM | Active | COC(=O)C[C@@H](C)CC[C@@H]1[C@@]2(C)CCCC(C)(C)[C@@H]2CC[C@@]1(C)O [LABDANIC ACID METHYL ESTER] | 95% | Dose-dependent effect |  | Dose-dependent effect | Non-toxic | Active | Active | Active | 
15 µM | 25 µM |  | CC(=O)OCC[C@@H](C)CC[C@@H]1[C@@]2(C)CCCC(C)(C)[C@@H]2CC[C@@]1(C)O | 90% | Dose-dependent effect |  | Dose-dependent effect | Non-toxic |  |  |  | 
10 µM | 25 µM |  | C[C@H](CCO)CC[C@@]1(C)C2=C(CC[C@@H]1C)C(C)(C)CCC2 | 75% | Dose-dependent effect | Toxic | Dose-dependent effect |  |  |  |  | 

The next lines start with the molecule.

SMILES | IC50 (RAW264.7 [1]) | IC50 (RAW264.7 [3]) | Activity (Mus musculus [9]) | viability at 24 h, 1 µM [2] | inhibition (RAW264.7 [1]) | Activity (RAW264.7 [4]) | inhibition (RAW264.7 [3]) | Activity (RAW264.7 [5]) | inhibition (RAW264.7 [6]) | inhibition (RAW264.7 [7]) | Activity (Mus musculus [8]) | inhibition (RAW264.7 [10])
CC(=N)NCc1cccc(CN)c1 |  |  |  |  |  |  |  |  |  |  |  | Active
C[C@H](CCOC(=O)c1ccc(Br)cc1)CC[C@@H]1[C@@]2(C)CCCC(C)(C)[C@@H]2CC[C@@]1(C)O | > 50 µM | > 50 µM |  | 80% |  |  |  |  |  |  |  | 
C[C@H](CCO)CC[C@@H]1[C@@]2(C)CCCC(C)(C)[C@@H]2CC[C@@]1(C)O [LABDANEDIOL] | 15 µM | 25 µM |  | 40% | Dose-dependent effect |  | Dose-dependent effect | Toxic |  |  |  | 
CCCCCCCCCCCC(=O)OCC[C@@H](C)CC[C@@H]1[C@@]2(C)CCCC(C)(C)[C@@H]2CC[C@@]1(C)O | > 50 µM | > 50 µM |  | 80% |  |  |  |  |  |  |  | 
